Results on two compounds are retold here after ChEMBL document CHEMBL4350958, “Rational Design of Short Peptide Variants by Using Kunitzin-RE, an Amphibian-Derived Bioactivity Peptide, for Acquired Potent Broad-Spectrum Antimicrobial and Improved Therapeutic Potential of Commensalism Coinfection of Pathogens” (J Med Chem, 2019).

Data set [1] concerns Escherichia coli. Nature of the data set: Bactericidal activity against Escherichia coli ATCC 25922 assessed as reduction in bacterial growth at MBC measured within 30 mins by time-kill assay relative to control. Type of data set: functional. Further details: scale not given: the % may be the effect or the level left. The essentials:
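Time-kill assay. Cells at a final 0.5–1 × 10^5 CFU mL−1 were exposed to peptide at 1×MBC. Aliquots were removed at different times to calculate the survival rate against an untreated control. Mean of three independent experiments, each with three technical replicates.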

Data set [2] deals with Lipopolysaccharide (LPS). Nature of the data set: Displacement of BODIPY-TR-cadaverine from Escherichia coli O111:B4 LPS at 16 uM after 1 hr by spectrofluorophotometric method relative to control. In outline:
(§1)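 E. coli O111:B4 LPS (50 μg/mL) preloaded 4 h with BODIPY-TR-cadaverine (5 μg/mL) in 50 mM Tris, pH 7.4. Mixed 1:1 with peptide (1–64 µM series), 1 h at 37 °C, then fluorescence read. Expressed as %ΔF: 0% is probe with LPS and no peptide, 100% is probe with LPS plus 10 μg/mL polymyxin B. Three technical replicates.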

Data set [3] has as its system Lipopolysaccharide (LPS). The data set can be described thus: Displacement of BODIPY-TR-cadaverine from Escherichia coli O111:B4 LPS at 64 uM after 1 hr by spectrofluorophotometric method relative to control. The essentials: as §1
Data set [4] relates to Escherichia coli. The data set can be described thus: Induction of outer membrane permeabilization in Escherichia coli ATCC 25922 at sub-MIC by NPN-dye based assay relative to control. The essentials: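 Mid-log E. coli ATCC 25922 (OD600 0.2) preloaded 30 min with 10 μM NPN in 5 mM HEPES, pH 7.4, 5 mM glucose; cells mixed with equal volume of peptide solutions (1 to 64 μM). Fluorescence (ex 350, em 420 nm) read until plateau, background-subtracted, expressed as % NPN uptake relative to 10 μg/mL polymyxin B (100%). Three independent experiments, triplicate each.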

Data set [5] concerns Staphylococcus aureus. The data set can be described thus: Drug uptake in plasma membrane of Staphylococcus aureus ATCC 29213 at MBC measured after 30 mins using FITC-labeled compound by microscopic analysis. Type of data set: ADME, organism-based. The settings on record: in vivo, 0.5 h. In outline: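 E. coli ATCC 25922 or S. aureus ATCC 29213 (OD600 0.2) incubated with FITC-labeled peptide at 1×MBC, 37 °C, 30 min. Cells washed, resuspended with PI (10 μg/mL) in PBS, smeared and imaged by superresolution microscopy using 488 and 535 nm filters for FITC and PI. Peptide-free cells served as controls. Three independent scans.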

In data set [6] the test system is Staphylococcus aureus. Nature of the data set: Induction of morphological changes in Staphylococcus aureus ATCC 29213 assessed as membrane blebbing at MBD measured after 1 hr by atomic force microscopic analysis. It is filed as functional, organism-based.
Data set [7] concerns Escherichia coli. The data set can be described thus: Induction of outer membrane permeabilization in Escherichia coli ATCC 25922 at 4 uM by NPN-dye based assay relative to control. The essentials:
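Mid-log E. coli ATCC 25922 (OD600 0.2) incubated 30 min with NPN (10 μM) in 5 mM HEPES pH 7.4 with 5 mM glucose, then mixed 1:1 with peptide (1–64 μM). Fluorescence (ex 350/em 420 nm) recorded until it plateaued. Percent NPN uptake calculated relative to no peptide and to 10 μg/mL polymyxin B. Three independent experiments, triplicates.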

Data set [8] has as its system Candida albicans. Nature of the data set: Fungicidal activity against Candida albicans cgmcc2.2086 assessed as reduction in bacterial growth at MFC measured within 3 mins by time-kill assay relative to control. Type of data set: functional. Further details: scale not given: the % may be the effect or the level left. The essentials: (§2)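 Time-kill: cells at a final 0.5–1×10^5 CFU/mL were exposed to peptide at 1×MBC/MFC. Aliquots were removed at intervals to count survivors against an untreated control. Means of three independent experiments, each with three technical replicates.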

The test system of data set [9] is Staphylococcus aureus. Nature of the data set: Induction of morphological changes in Staphylococcus aureus ATCC 29213 assessed as cytoplasmic leakage at MBD measured after 1 hr by transmission electron microscopic analysis. Type of data set: functional, organism-based.
The subject of data set [10] is Lipid bilayer. Nature of the data set: Induction of membrane disruption in PG/CL/PE large unilamellar vesicles assessed as calcein-entrapped liposome leakage at 8 uM after 15 mins by spectrofluorophotometric assay relative to control. In outline: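 Calcein (70 mM)-loaded LUVs of PG/CL/PE (2:1:7 w/w/w, E. coli membrane mimic), made by freeze-thaw and 100-nm extrusion, free dye removed on Sephadex G-50. LUVs (100 μM) exposed to peptide (1–64 μM) for 15 min. Leakage read at ex 490/em 520 nm: liposomes alone are background, Triton X-100 is 100%. Independent triplicates.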

Data set [11] has as its system Pseudomonas aeruginosa. Nature of the data set: Bactericidal activity against gentamicin-resistant Pseudomonas aeruginosa ATCC 27853 incubated for 24 hrs followed by replating on agar plate and measured after overnight incubation. It is filed as functional, organism-based.
In data set [12] the test system is Pseudomonas aeruginosa. The data set can be described thus: Bactericidal activity against melittin-resistant Pseudomonas aeruginosa ATCC 27853 incubated for 24 hrs followed by replating on agar plate and measured after overnight incubation. It is filed as functional, organism-based.
Data set [13] deals with Candida albicans. The data set can be described thus: Antifungal activity against Candida albicans cgmcc2.2086 assessed as ratio of MIC95 in presence of CaCl2 to in absence of CaCl2. It is filed as functional. In outline:
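C. albicans cgmcc 2.2086, (0.5–1) × 10^3 CFU/mL final in MOPS-buffered RPMI 1640, with or without 2 mM CaCl2 (final). Peptide serially diluted in 0.2% BSA and mixed 1:1, 48 h at 28 °C. MIC is the lowest concentration inhibiting 95% of growth by A492. Three independent assays, each with three technical replicates.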

The test system of data set [14] is Staphylococcus aureus. Nature of the data set: Bactericidal activity against Staphylococcus aureus ATCC 29213 assessed as reduction in bacterial growth at MBC measured within 30 mins by time-kill assay relative to control. Type of data set: functional. Further details: scale not given: the % may be the effect or the level left. In outline: as §2
Data set [15] concerns Escherichia coli. Nature of the data set: Induction of morphological changes in Escherichia coli ATCC 25922 assessed as membrane blebbing at MBD measured after 1 hr by scanning electron microscopic analysis. It is filed as functional, organism-based.
The subject of data set [16] is Staphylococcus aureus. The data set can be described thus: Induction of morphological changes in Staphylococcus aureus ATCC 29213 assessed as tiny hole formation at MBD measured after 1 hr by transmission electron microscopic analysis. It is filed as functional, organism-based.
In data set [17] the test system is Staphylococcus aureus. The data set can be described thus: Induction of morphological changes in Staphylococcus aureus ATCC 29213 assessed as sparse distribution of cytoplasm at MBD measured after 1 hr by transmission electron microscopic analysis. Type of data set: functional, organism-based.
The subject of another data set is RAW264.7. The data set can be described thus: Cytotoxicity against mouse RAW264.7 cells assessed as cell viability at 2 to 64 uM measured after 18 to 24 hrs by MTT assay relative to control. It is filed as cell-based. The settings on record: raw264.7, 64 µM. The essentials:
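MTT assay: RAW264.7 cells seeded at 1.0–2.0×10^4 per well and exposed to peptide (2–64 µM) for 18–24 h at 37 °C in 5% CO2. MTT (0.5 mg/mL) added for 4 h, formazan dissolved in DMSO, read at 570 nm. At least three independent experiments with triplicate wells.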
In general terms: Tetrazolium dyes change colour on reduction, which living cells bring about.

The test system of data set [18] is Lipid bilayer. Nature of the data set: Induction of membrane disruption in PG/CL/PE large unilamellar vesicles assessed as calcein-entrapped liposome leakage at 1 to 64 uM after 15 mins by spectrofluorophotometric assay. In outline: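 Calcein-loaded LUVs (PG/CL/PE 2:1:7 w/w/w, E. coli membrane mimic), extruded through 100-nm filters, free dye removed on Sephadex G-50. Lipid (100 μM) incubated 15 min with peptide (1–64 μM). Calcein release read at ex 490/em 520 nm and normalised to Triton X-100. Triplicate, three biological replicates.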

Calls of active or inactive are those of the source. The rule behind the calls is not given here.

Turning to H-AARIILRWRFR-NH2, the Activity in the data set on Escherichia coli [1] is 99.99%; in the data set with Lipopolysaccharide (LPS) [2], 99%; in the data set on Lipopolysaccharide (LPS) [3], 180%; in the data set with Escherichia coli [4], 15%; with Escherichia coli [7] it was “>=50 - 51%”; with Candida albicans [8] it was 99.99%. Moreover, the figures for the Activity with Lipid bilayer [10] and in the data set with Staphylococcus aureus [14] were > 40% and 99.99%, respectively. Besides, in the data set on Staphylococcus aureus [5], the Drug uptake result is given as “Active”. Moreover, the result in the data set on Staphylococcus aureus [6], with Staphylococcus aureus [9], in the data set on Pseudomonas aeruginosa [11], with Pseudomonas aeruginosa [12], with Escherichia coli [15] and in the data set with Staphylococcus aureus [16] was Active. Moreover, the result with Staphylococcus aureus [17] was Active. The Ratio with Candida albicans [13] was 4.

As to `CC[C@H](C)[C@H](NC(=O)CN)C(=O)NCC(=O)N[C@@H](C)C(=O)N[C@H](C(=O)N[C@@H](CC(C)C)C(=O)N[C@@H](CCCCN)C(=O)N[C@H](C(=O)N[C@@H](CC(C)C)C(=O)N[C@H](C(=O)N[C@H](C(=O)NCC(=O)N[C@@H](CC(C)C)C(=O)N1CCC[C@H]1C(=O)N[C@@H](C)C(=O)N[C@@H](CC(C)C)C(=O)N[C@H](C(=O)N[C@@H](CO)C(=O)N[C@@H](Cc1c[nH]c2ccccc12)C(=O)N[C@H](C(=O)N[C@@H](CCCCN)C(=O)N[C@@H](CCCNC(=N)N)C(=O)N[C@@H](CCCCN)C(=O)N[C@@H](CCCNC(=N)N)C(=O)N[C@@H](CCC(N)=O)C(=O)N[C@@H](CCC(N)=O)C(N)=O)[C@@H](C)CC)[C@@H](C)CC)[C@@H](C)O)[C@@H](C)O)C(C)C)C(C)C` [MELITTIN], in the data set with RAW264.7, the Activity result is listed as “Toxic”. For the same compound, in the data set on Lipid bilayer [18], the result was Active.
